Reference: ChEMBL document CHEMBL1914430, “Synthesis of some new 1,3,5-trisubstituted pyrazolines bearing benzene sulfonamide as anticancer and anti-inflammatory agents” (Bioorg Med Chem Lett, 2011)

What was measured:
Format in all cases: functional
[1] = Anticancer activity against human Hs 578T cells assessed as cellular growth at 10 uM
In short: (§1)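 Primary one-dose screen at 10⁻⁵ M, run per the NCI Drug Evaluation Branch protocol on the full panel of about 60 human tumor lines. The panel covers nine cancer types: leukemia, melanoma, lung, colon, CNS, ovarian, renal, prostate and breast.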

[2] = test system: NCI/ADR-RES; test: Anticancer activity against human NCI/ADR-RES cells assessed as cellular growth at 10 uM
In short: (§2)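 Primary single-dose screen at 10⁻⁵ M, run under the NCI Drug Evaluation Branch protocol against the full panel of about 60 human tumour lines. The lines come from leukaemia, melanoma, lung, colon, CNS, ovarian, renal, prostate and breast cancers. Read-out is cellular growth.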

[3] = test system: SF-268; test: Anticancer activity against human SF268 cells assessed as cellular growth at 10 uM; in short: as §2
[4] = test system: EKVX; test: Anticancer activity against human EKVX cells assessed as cellular growth at 10 uM; in short: as §1
[5] = test system: PC-3; test: Anticancer activity against human PC3 cells assessed as cellular growth at 10 uM; in short: as §2
[6] = test system: T47D; test: Anticancer activity against human T47D cells assessed as cellular growth at 10 uM
In short: (§3)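 NCI primary one-dose screen at 10⁻⁵ M against the ~60 human tumour cell line panel (leukemia, melanoma, lung, colon, CNS, ovarian, renal, prostate, breast). Read-out is cellular growth.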

[7] = test system: NCI-H522; test: Anticancer activity against human NCI-H522 cells assessed as cellular growth at 10 uM; in short: as §2
[8] = test system: OVCAR-5; test: Anticancer activity against human OVCAR5 cells assessed as cellular growth at 10 uM; in short: as §2
[9] = test system: Rattus norvegicus; test: Antiinflammatory activity in Wistar rat assessed as inhibition of carrageenan-induced hind paw edema at 20 mg/kg, po administered 30 mins before carrageenan challenge measured after 3 hrs by plethysmometer
In short: (§4)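 Wistar rats of either sex, 150–175 g, fasted 16 h, n = 6 per group. Compound given orally at 20 mg/kg as a suspension in 1% CMC in water (10 mL/kg); controls got vehicle only. After 30 min, 0.1 mL of 1% carrageenan in saline was injected subplantar into the left hind paw. Paw volume was measured by plethysmometer at 0, 3 and 5 h. Inhibition = (1 − Vt/Vc) × 100, reported as mean ± SEM.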

[10] = test system: M14; test: Anticancer activity against human M14 cells assessed as cellular growth at 10 uM; in short: as §1
[11] = test system: MDA-MB-435; test: Anticancer activity against human MDA-MB-435 cells assessed as cellular growth at 10 uM; in short: as §1
[12] = test system: SN12C; test: Anticancer activity against human SN12C cells assessed as cellular growth at 10 uM; in short: as §2
[13] = test system: UACC-62; test: Anticancer activity against human UACC62 cells assessed as cellular growth at 10 uM; in short: as §3
[14] = test system: BT-549; test: Anticancer activity against human BT549 cells assessed as cellular growth at 10 uM; in short: as §1
[15] = test system: HCT-116; test: Anticancer activity against human HCT116 cells assessed as cellular growth at 10 uM; in short: as §1
[16] = test system: MCF7; test: Anticancer activity against human MCF7 cells assessed as cellular growth at 10 uM; in short: as §1
[17] = test system: KM12; test: Anticancer activity against human KM12 cells assessed as cellular growth at 10 uM; in short: as §1
[18] = test system: NCI-H226; test: Anticancer activity against human NCI-H226 cells assessed as cellular growth at 10 uM; in short: as §2
[19] = test system: ACHN; test: Anticancer activity against human ACHN cells assessed as cellular growth at 10 uM; in short: as §1
[20] = test system: SK-MEL-28; test: Anticancer activity against human SK-MEL-28 cells assessed as cellular growth at 10 uM; in short: as §2
[21] = test system: MDA-MB-231; test: Anticancer activity against human MDA-MB-231 cells assessed as cellular growth at 10 uM; in short: as §1
[22] = test system: SNB-75; test: Anticancer activity against human SNB75 cells assessed as cellular growth at 10 uM; in short: as §2
[23] = test system: IGROV-1; test: Anticancer activity against human IGROV1 cells assessed as cellular growth at 10 uM; in short: as §1
[24] = test system: OVCAR-8; test: Anticancer activity against human OVCAR8 cells assessed as cellular growth at 10 uM; in short: as §2
[25] = test system: HOP-62; test: Anticancer activity against human HOP62 cells assessed as cellular growth at 10 uM; in short: as §1
[26] = test system: OVCAR-3; test: Anticancer activity against human OVCAR3 cells assessed as cellular growth at 10 uM; in short: as §2
[27] = test system: SK-MEL-5; test: Anticancer activity against human SK-MEL-5 cells assessed as cellular growth at 10 uM; in short: as §2
[28] = test system: HCT-15; test: Anticancer activity against human HCT15 cells assessed as cellular growth at 10 uM; in short: as §1
[29] = test system: HCC 2998; test: Anticancer activity against human HCC2998 cells assessed as cellular growth at 10 uM; in short: as §1
[30] = test system: SW-620; test: Anticancer activity against human SW620 cells assessed as cellular growth at 10 uM; in short: as §3
[31] = test system: SF-539; test: Anticancer activity against human SF539 cells assessed as cellular growth at 10 uM; in short: as §2
[32] = test system: A498; test: Anticancer activity against human A498 cells assessed as cellular growth at 10 uM; in short: as §1
[33] = test system: Rattus norvegicus; test: Antiinflammatory activity in Wistar rat assessed as inhibition of carrageenan-induced hind paw edema at 20 mg/kg, po administered 30 mins before carrageenan challenge measured after 5 hrs by plethysmometer; in short: as §4
[34] = test system: HT-29; test: Anticancer activity against human HT-29 cells assessed as cellular growth at 10 uM; in short: as §1
[35] = test system: HOP-92; test: Anticancer activity against human HOP92 cells assessed as cellular growth at 10 uM; in short: as §1
[36] = test system: MDA-MB-468; test: Anticancer activity against human MDA-MB-468 cells assessed as cellular growth at 10 uM; in short: as §2
[37] = test system: NCI-H322M; test: Anticancer activity against human NCI-H322M cells assessed as cellular growth at 10 uM; in short: as §2
[38] = test system: TK-10; test: Anticancer activity against human TK10 cells assessed as cellular growth at 10 uM; in short: as §3
[39] = test system: Malme-3M; test: Anticancer activity against human MALME-3M cells assessed as cellular growth at 10 uM; in short: as §1
[40] = test system: U-251; test: Anticancer activity against human U251 cells assessed as cellular growth at 10 uM; in short: as §3
[41] = test system: 786-0; test: Anticancer activity against human 786-0 cells assessed as cellular growth at 10 uM; in short: as §1
[42] = test system: NCI-H460; test: Anticancer activity against human NCI-H460 cells assessed as cellular growth at 10 uM; in short: as §2
[43] = test system: SNB-19; test: Anticancer activity against human SNB19 cells assessed as cellular growth at 10 uM; in short: as §2
[44] = test system: SK-MEL-2; test: Anticancer activity against human SK-MEL-2 cells assessed as cellular growth at 10 uM; in short: as §2
[45] = test system: OVCAR-4; test: Anticancer activity against human OVCAR4 cells assessed as cellular growth at 10 uM; in short: as §2
[46] = test system: UACC-257; test: Anticancer activity against human UACC257 cells assessed as cellular growth at 10 uM; in short: as §3
[47] = test system: LOX IMVI; test: Anticancer activity against human LOXIMVI cells assessed as cellular growth at 10 uM; in short: as §1
[48] = test system: SK-OV-3; test: Anticancer activity against human SKOV3 cells assessed as cellular growth at 10 uM; in short: as §2
[49] = test system: A549; test: Anticancer activity against human A549 cells assessed as cellular growth at 10 uM; in short: as §1
[50] = test system: RXF 393; test: Anticancer activity against human RXF393 cells assessed as cellular growth at 10 uM; in short: as §2
[51] = test system: DU-145; test: Anticancer activity against human DU145 cells assessed as cellular growth at 10 uM; in short: as §1
[52] = test system: NCI-H23; test: Anticancer activity against human NCI-H23 cells assessed as cellular growth at 10 uM; in short: as §2
[53] = test system: UO-31; test: Anticancer activity against human UO31 cells assessed as cellular growth at 10 uM; in short: as §3
[54] = test system: SF-295; test: Anticancer activity against human SF295 cells assessed as cellular growth at 10 uM; in short: as §2
[55] = test system: COLO 205; test: Anticancer activity against human COLO205 cells assessed as cellular growth at 10 uM; in short: as §1
[56] = test system: RPMI-8226; test: Anticancer activity against human RPMI8226 cells assessed as cellular growth at 10 uM; in short: as §2

`COc1ccc(C2CC(c3cc(Cl)c(C)cc3OC)=NN2c2ccc(S(N)(=O)=O)cc2)cc1OC` (stereo not drawn) showed an Activity [1] of 100.69%, an Activity [2] of 77.18% and an Activity [3] of 90.07%. For the same compound, the Activity [4] was 80.65%, the Activity [5] was 52.25% and the Activity [6] was 77.03%. For the same compound, the Activity [7] was 74.33%, the Activity [8] was 70.62% and the inhibition in vivo at 20 mg/kg [9] was 31.6%. For the same compound, the Activity [10] was 81.83%, the Activity [11] was 95.83% and the Activity [12] was 87.41%. For the same compound, the Activity [13] was 65.06%, the Activity [14] was 83.23% and the Activity [15] was 56.66%. It also gave an Activity [16] of 80.37%, an Activity [17] of 91.8% and an Activity [18] of 81.27%. The Activity [19] was 83.96%, the Activity [20] was 108.41% and the Activity [21] was 84.64%. For the same compound, the Activity [22] was 83.56%, the Activity [23] was 79.08% and the Activity [24] was 73.83%. For the same compound, the Activity [25] was 87.79%, the Activity [26] was 103.3% and the Activity [27] was 84.63%. For the same compound, the Activity [28] was 75.93%, the Activity [29] was 99.94% and the Activity [30] was 93.6%. It also gave an Activity [31] of 102.69%, an Activity [32] of 111.51% and an inhibition in vivo at 20 mg/kg [33] of 47.6%. For the same compound, the Activity [34] was 78.73%, the Activity [35] was 101.2% and the Activity [36] was 94.62%. It also gave an Activity [37] of 103.5%, an Activity [38] of 112.95% and an Activity [39] of 101.32%. The Activity [40] was 78.37%, the Activity [41] was 92.29% and the Activity [42] was 89.78%. The Activity [43] was 100.7%, the Activity [44] was 95.75% and the Activity [45] was 87.79%. It also gave an Activity [46] of 87.16%, an Activity [47] of 77.92% and an Activity [48] of 116.37%. The Activity [49] was 73.23%, the Activity [50] was 77.69% and the Activity [51] was 105.76%. For the same compound, the Activity [52] was 75.79%, the Activity [53] was 59.09% and the Activity [54] was 122.81%. It also gave an Activity [55] of 101.3% and an Activity [56] of 90.96%.

`COc1cc(C)c(Cl)cc1C1=NN(c2ccc(S(N)(=O)=O)cc2)C(c2cccc(O)c2)C1` (stereo not drawn) showed an inhibition in vivo at 20 mg/kg [9] of 39.5% and an inhibition in vivo at 20 mg/kg [33] of 16.7%.
